According to ChEMBL document CHEMBL1134480, “Antiplasmodial activity and cytotoxicity of bis-, tris-, and tetraquinolines with linear or cyclic amino linkers” (J Med Chem, 2001):
pIC50: −log10 of the molar value.

How the values were obtained:
MRC5 [1] = experiment: Cytotoxicity against MRC-5 cells at concentration 1 uM; assay type: functional; settings: Homo sapiens
In short: (§1)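 MRC-5 human embryonic lung diploid cells were seeded at 5000 per well. After 24 h the cells were washed and exposed to 2-fold drug dilutions in RPMI + 5% FCS, with final DMSO below 0.5%. Incubation was 7 days at 37 °C in 5% CO2. Viability was read by MTT absorbance at 540 nm.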

MRC5 [2] = experiment: Cytotoxicity against MRC-5 cells at concentration 32 uM; assay type: functional; settings: Homo sapiens; in short: as §1
MRC5 [3] = experiment: Cytotoxicity against MRC-5 cells at concentration 0.5 uM; assay type: functional; settings: Homo sapiens; in short: as §1
MRC5 [4] = experiment: Cytotoxicity against MRC-5 cells at concentration 8 uM; assay type: functional; settings: Homo sapiens; in short: as §1
Mus musculus [5] = species: Mus musculus; experiment: In vitro cytotoxic activity against mouse peritoneal macrophages at a concentration 8 uM; Non-toxic; assay type: functional
Mus musculus [6] = species: Mus musculus; experiment: In vitro cytotoxic activity against mouse peritoneal macrophages at a concentration 2 uM; Non-toxic; assay type: functional
Plasmodium falciparum [7] = experiment: In vitro growth inhibition of Plasmodium falciparum FcB1R; assay type: functional, organism-based
In short: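 Asynchronous P. falciparum cultures were grown in human erythrocytes at 0.5% parasitemia and 1% hematocrit. They were exposed to serial drug dilutions, with DMSO ≤0.1%, for 24 h at 37 °C before adding 0.5 µCi [3H]hypoxanthine per well. Inhibition was measured as incorporated radioactivity versus drug-free controls on the same plate. IC50 came from concentration–response curves, reported as mean ± SD of three independent experiments; FcB1R used several experiments.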

[8] = In vitro cytotoxicity against mouse peritoneal macrophages at concentration 32 uM; Toxic; assay type: toxicity
[9] = In vitro cytotoxic activity against mouse peritoneal macrophages at a concentration 32 uM; Toxic; assay type: toxicity
Plasmodium falciparum [10] = experiment: In vitro growth inhibition of Plasmodium falciparum W2; assay type: functional, organism-based
Plasmodium falciparum [11] = experiment: (§2) In vitro growth inhibition of Plasmodium falciparum D6; assay type: functional, organism-based
Plasmodium falciparum [12] = experiment: In vitro growth inhibition of Plasmodium falciparum F32; assay type: functional, organism-based
Plasmodium falciparum [13] = experiment: as §2; assay type: functional, organism-based; remark: listed apart in the source
In short: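 Asynchronous P. falciparum cultures in human erythrocytes (0.5% parasitemia, 1% final hematocrit) exposed to serially diluted drug for 24 h at 37 °C, then pulsed with 0.5 µCi [³H]hypoxanthine per well. Inhibition from incorporated radioactivity versus drug-free control on the same plate; IC50 from concentration-response curve; mean ± SD of three independent experiments. DMSO ≤0.1% final.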

[14] = In vitro cytotoxic activity against mouse peritoneal macrophages at a concentration 8 uM; Toxic; assay type: toxicity
[15] = In vitro cytotoxic activity against mouse peritoneal macrophages at a concentration 2 uM; Toxic; assay type: toxicity

| SMILES | cytotoxicity at 1 µM (MRC5 [1]) | cytotoxicity at 32 µM (MRC5 [2]) | cytotoxicity at 0.5 µM (MRC5 [3]) | cytotoxicity at 8 µM (MRC5 [4]) | Cytotoxicity (Mus musculus [5]) | Cytotoxicity (Mus musculus [6]) | pIC50 (Plasmodium falciparum [7]) | Cytotoxicity [8] | Cytotoxicity [9] | pIC50 (Plasmodium falciparum [10]) | pIC50 (Plasmodium falciparum [11]) | pIC50 (Plasmodium falciparum [12]) | pIC50 (Plasmodium falciparum [13]) | Cytotoxicity [14] | Cytotoxicity [15] |
| --- | --- | --- | --- | --- | --- | --- | --- | --- | --- | --- | --- | --- | --- | --- | --- |
| O=C(CCCC(=O)N1CCN(c2ccnc3cc(Cl)ccc23)CCN(c2ccnc3cc(Cl)ccc23)CC1)N1CCNCCNCC1 | 0% | 0% | 0% | 0% | Not toxic | Not toxic | < 6.00 |  |  |  |  |  |  |  |  |
| NC(=O)CCC(=O)N1CCN(c2ccnc3cc(Cl)ccc23)CCN(c2ccnc3cc(Cl)ccc23)CC1 | 0% | 0% | 0% | 0% | Not toxic | Not toxic | 6.01 |  |  |  |  |  |  |  |  |
| O=C(CCCC(=O)N1CCN(c2ccnc3cc(Cl)ccc23)CCN(c2ccnc3cc(Cl)ccc23)CC1)N1CCNCCN(c2ccnc3cc(Cl)ccc23)CC1 | 0% | 0% | 0% | 0% | Not toxic | Not toxic | 6.56 |  |  |  |  |  |  |  |  |
| CC(C)(C)OC(=O)NCCC(=O)N1CCN(c2ccnc3cc(Cl)ccc23)CCN(c2ccnc3cc(Cl)ccc23)CC1 | 0% | 100% | 0% | 0% | Not toxic | Not toxic | < 6.00 | Toxic |  |  |  |  |  |  |  |
| O=C(O)CCC(=O)N1CCN(c2ccnc3cc(Cl)ccc23)CCN(c2ccnc3cc(Cl)ccc23)CC1 | 1% | 0% | 0% | 0% | Not toxic | Not toxic | < 6.00 |  |  |  |  |  |  |  |  |
| O=C(CCCCCCCC(=O)N1CCN(c2ccnc3cc(Cl)ccc23)CCN(c2ccnc3cc(Cl)ccc23)CC1)N1CCN(c2ccnc3cc(Cl)ccc23)CCN(c2ccnc3cc(Cl)ccc23)CC1 | 0% | 0% | 0% | 0% | Not toxic | Not toxic | 7.65 |  | Toxic | 7.17 | 7.38 | 7.33 |  |  |  |
| O=C(CCCC(=O)N1CCN(c2ccnc3cc(Cl)ccc23)CCN(c2ccnc3cc(Cl)ccc23)CC1)N1CCN(c2ccnc3cc(Cl)ccc23)CCN(c2ccnc3cc(Cl)ccc23)CC1 | 0% | 0% | 0% | 0% | Not toxic | Not toxic | 7.74 |  |  | 7.53 |  | 7.75 | 7.73 |  |  |
| CC(NC(=O)OC(C)(C)C)C(=O)N1CCN(c2ccnc3cc(Cl)ccc23)CCN(c2ccnc3cc(Cl)ccc23)CC1 (configuration not stated) | 0% | 0% | 0% | 0% | Not toxic | Not toxic | 6.33 |  |  |  |  |  |  |  |  |
| O=C(CCCOCc1ccccc1)N1CCN(c2ccnc3cc(Cl)ccc23)CCN(c2ccnc3cc(Cl)ccc23)CC1 | 0% | 14% | 0% | 0% | Not toxic | Not toxic | 6.00 | Toxic |  |  |  |  |  |  |  |
| O=C(CCCCCCCCCCC(=O)N1CCN(c2ccnc3cc(Cl)ccc23)CCN(c2ccnc3cc(Cl)ccc23)CC1)N1CCN(c2ccnc3cc(Cl)ccc23)CCN(c2ccnc3cc(Cl)ccc23)CC1 | 0% | 0% | 0% | 0% | Not toxic | Not toxic | 7.10 |  |  | 6.74 | 6.91 | 6.88 |  |  |  |
| O=C(CCCCN1CCCCC1)N1CCN(c2ccnc3cc(Cl)ccc23)CCN(c2ccnc3cc(Cl)ccc23)CC1 | 0% | 92% | 0% | 92% |  | Not toxic | 6.88 |  | Toxic |  |  |  |  | Toxic |  |
| O=C(CNCC(=O)N1CCN(c2ccnc3cc(Cl)ccc23)CCN(c2ccnc3cc(Cl)ccc23)CC1)N1CCN(c2ccnc3cc(Cl)ccc23)CCN(c2ccnc3cc(Cl)ccc23)CC1 | 0% | 0% | 0% | 0% | Not toxic | Not toxic | 6.99 |  |  |  |  |  |  |  |  |
| O=C(O)CCCC(=O)N1CCN(c2ccnc3cc(Cl)ccc23)CCN(c2ccnc3cc(Cl)ccc23)CC1 | 0% | 0% | 0% | 0% | Not toxic | Not toxic | 6.03 |  |  |  |  |  |  |  |  |
| N=C(N)NCCC(=O)N1CCN(c2ccnc3cc(Cl)ccc23)CCN(c2ccnc3cc(Cl)ccc23)CC1 | 0% | 0% | 0% | 0% | Not toxic | Not toxic | < 6.00 |  |  |  |  |  |  |  |  |
| NCCC(=O)N1CCN(c2ccnc3cc(Cl)ccc23)CCN(c2ccnc3cc(Cl)ccc23)CC1 | 0% | 0% | 0% | 0% | Not toxic | Not toxic | < 6.00 |  |  |  |  |  |  |  |  |
| Clc1ccc2c(N3CCNCCNCC3)ccnc2c1 | 0% | 0% | 0% | 0% | Not toxic | Not toxic | < 6.00 |  |  |  |  |  |  |  |  |
| O=C(CCCCCCCCCCCN1CCCCC1)N1CCN(c2ccnc3cc(Cl)ccc23)CCN(c2ccnc3cc(Cl)ccc23)CC1 | 11% | 89% | 0% | 92% |  |  | 6.96 |  | Toxic |  |  |  |  | Toxic | Toxic |
| O=C(c1ccc(C(=O)N2CCN(c3ccnc4cc(Cl)ccc34)CCN(c3ccnc4cc(Cl)ccc34)CC2)cc1)N1CCN(c2ccnc3cc(Cl)ccc23)CCN(c2ccnc3cc(Cl)ccc23)CC1 | 0% | 0% | 0% | 0% | Not toxic | Not toxic | 6.57 |  |  |  |  |  |  |  |  |
| O=C(CCC(=O)N1CCN(c2ccnc3cc(Cl)ccc23)CCN(c2ccnc3cc(Cl)ccc23)CC1)N1CCN(c2ccnc3cc(Cl)ccc23)CCN(c2ccnc3cc(Cl)ccc23)CC1 | 0% | 0% | 0% | 0% | Not toxic | Not toxic | 7.42 |  |  | 7.53 | 7.66 | 7.63 |  |  |  |
| Clc1ccc2c(NCCN(CCNc3ccnc4cc(Cl)ccc34)Cc3ccnc4ccccc34)ccnc2c1 | 0% | 0% | 0% | 0% | Not toxic | Not toxic | < 6.00 |  |  |  |  |  |  |  |  |
| NCCN(CCNc1ccnc2cc(Cl)ccc12)CCNc1ccnc2cc(Cl)ccc12 | 0% | 51% | 0% | 0% | Not toxic | Not toxic | 6.22 |  |  |  |  |  |  |  |  |
| O=C(CCCO)N1CCN(c2ccnc3cc(Cl)ccc23)CCN(c2ccnc3cc(Cl)ccc23)CC1 | 0% | 0% | 0% | 0% | Not toxic | Not toxic | 6.03 |  |  |  |  |  |  |  |  |
| O=C(CCCCCCCN1CCCCC1)N1CCN(c2ccnc3cc(Cl)ccc23)CCN(c2ccnc3cc(Cl)ccc23)CC1 | 0% | 91% | 0% | 91% |  |  | 7.09 |  | Toxic |  |  |  |  | Toxic | Toxic |
| CC(N)C(=O)N1CCN(c2ccnc3cc(Cl)ccc23)CCN(c2ccnc3cc(Cl)ccc23)CC1 (configuration not stated) | 0% | 88% | 0% | 0% |  | Not toxic | 6.64 |  | Toxic |  |  |  |  | Toxic |  |
